Laboratory results as given in ChEMBL document CHEMBL1777742, “Synthesis, cytotoxic activities and cell cycle arrest profiles of naphtho[2,1-α]pyrrolo[3,4-c]carbazole-5,7(6H,12H)-dione glycosides” (Bioorg Med Chem Lett, 2011).
The source made the active and inactive calls. The rule behind the calls is not given here.

Assays:
Type in all cases: functional, cell-based
BXPC-3 [1] = assay: Cytotoxicity against human BxPC3 cells
PC-3 = assay: Cytotoxicity against human PC3 cells
MCF7 [2] = assay: Cytotoxicity against human MCF7 cells
MDA-MB-435 = assay: Cytotoxicity against human MDA-MB-435 cells
MDA-MB-231 = assay: Cytotoxicity against human MDA-MB-231 cells
MDA-MB-468 = assay: Cytotoxicity against human MDA-MB-468 cells
A549 = assay: Cytotoxicity against human A549 cells
HCT-116 = assay: Cytotoxicity against human HCT116 cells
MCF7 [3] = assay: Cell cycle arrest in human MCF7 cells assessed as accumulation of cells at G1 phase at 10 uM after 24 hrs by FACS analysis
Summary of the method: (§1)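 MCF-7 breast cells were exposed to each compound at 10 μM for 24 h. Cell-cycle distribution was then analysed by FACS, reading the percentage of cells in G1 and S phases.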

MCF7 [4] = assay: Cell cycle arrest in human MCF7 cells assessed as accumulation of cells at S phase at 10 uM after 24 hrs by FACS analysis; summary of the method: as §1
BXPC-3 [5] = assay: Cell cycle arrest in human BxPC3 cells assessed as accumulation of cells at S phase at 10 uM after 24 hrs by FACS analysis
Summary of the method: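 BxPC3 cells were treated with each compound at 10 μM. The cell-cycle profile was determined by FACS as the percentage of cells in each phase, including S and G2/M.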

MCF7 [6] = assay: Cell cycle arrest in human MCF7 cells assessed as decrease of cells at S phase at 10 uM after 24 hrs by FACS analysis
Summary of the method: (§2)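 Cells were treated with a single 10 μM concentration and analysed by FACS for cell-cycle distribution. The read-out was the percentage of cells in the G1, S and G2/M phases. A 24 h exposure is stated for MCF-7; no duration is given for BxPC3.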

BXPC-3 [7] = assay: Cell cycle arrest in human BxPC3 cells assessed as accumulation of cells at G2/M phase at 10 uM after 24 hrs by FACS analysis; summary of the method: as §2

Compound	IC50 (BXPC-3 [1])	IC50 (PC-3)	IC50 (MCF7 [2])	IC50 (MDA-MB-435)	IC50 (MDA-MB-231)	IC50 (MDA-MB-468)	IC50 (A549)	IC50 (HCT-116)	Activity (MCF7 [3])	Activity (MCF7 [4])	Activity (BXPC-3 [5])	Activity (MCF7 [6])	Activity (BXPC-3 [7])
O=C1NC(=O)c2c1c1c3ccccc3ccc1c1c2c2ccccc2n1[C@@H]1O[C@H](CO)[C@@H](O)[C@H](O)[C@H]1O	5.4 µM	2.3 µM	6.1 µM	3.5 µM	2.7 µM	6.1 µM	2.8 µM	5.1 µM	inactive	Active	Active	–	–
O=C1NC(=O)c2c1c1c3ccccc3ccc1c1c2c2ccccc2n1[C@H]1C[C@H](O)[C@@H](CO)O1	7.4 µM	2.6 µM	7.3 µM	4.1 µM	3.3 µM	9.1 µM	3.4 µM	8.7 µM	inactive	Active	Active	–	–
C[C@@H]1O[C@@H](n2c3ccccc3c3c4c(c5c6ccccc6ccc5c32)C(=O)NC4=O)[C@H](O)[C@H](O)[C@H]1O	7.3 µM	2.7 µM	4.5 µM	3.6 µM	4.7 µM	5 µM	2.8 µM	3.1 µM	inactive	Active	–	–	–
O=C1NC(=O)c2c1c1c3ccccc3ccc1c1[nH]c3ccccc3c21	8.3 µM	5.9 µM	8.3 µM	5.7 µM	8.1 µM	> 10 µM	2.6 µM	5.7 µM	Active	–	–	Active	Active
O=C1NC(=O)c2c1c1c3ccccc3ccc1c1c2c2ccccc2n1[C@@H]1O[C@H](CO)[C@@H](O)[C@H]1O	5.3 µM	2.4 µM	5.3 µM	3.2 µM	2.4 µM	4.4 µM	2.1 µM	3.8 µM	inactive	Active	Active	–	–
O=C1NC(=O)c2c1c1c3ccccc3ccc1c1c2c2ccccc2n1[C@H]1OC[C@@H](O)[C@@H](O)[C@H]1O	6.6 µM	2.1 µM	4.8 µM	3.3 µM	3.3 µM	3.4 µM	2 µM	6 µM	inactive	Active	–	–	–
